In the data set the test system is MS2 coat protein. The data set can be described thus: apparent Kd, MS2 coat protein; higher = weaker binding; RNA-MaP array; tryptophan 2.4 mM where present. The essentials: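 Stalled E. coli RNA polymerase produced the designs on Illumina sequencing-chip clusters. SNAP-549-labelled MS2 coat protein was added from 0.7 or 1.5 nM, doubling to 3 µM, without and then with constant ligand, in 100 mM Tris-HCl pH 7.5, 80 mM KCl, 4 mM MgCl2, BSA, DTT, yeast tRNA and Tween-20. The apparent Kd is the median of filtered per-cluster fits of green signal normalised to red-channel RNA signal and control-cluster median Fmax.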

[1] abbreviates: designed as: OFF switch for tryptophan, no ligand.
The mark [2] stands for this setting: ligand present: tryptophan, designed as: OFF switch for tryptophan.
[3] abbreviates: designed as: ON switch for tryptophan, no ligand.
[4] abbreviates: ligand present: tryptophan, designed as: ON switch for tryptophan.

Turning to “AUAUAUACAUGAGGAUCACCCAUGUUAUUACGAGGACCGGUACGGCCGCCACUCGAUAGAGUAGAAGUAAAUUGUAAUUCAUGUU”, the apparent Kd – broadly, a dissociation constant that holds for the conditions of the assay – stood at 12.4 nM under setting [1] and 12.6 nM under setting [2].
Consider “ACAUGAGGAUCACCCAUGUGUGUAAGUCCUCGAGGACCGGUACGGCCGCCACUCGAACGAGUGUAACAUACUUGUUACAAGUAUG”, for which the “apparent Kd” value is, setting by setting: under setting [3], 24 nM; under setting [4], 24.4 nM.
For “GGAUAGGACACGGCCGCCACUGCGGCUAGAUACUAGCACAUUUCCUCACAUGAGGAUCACCCAUGUAGGACCGGGUGUCCUAUCG”, the “apparent Kd” value reads like this: under setting [1], 95.7 nM; under setting [2], 132 nM.
Turning to “ACAUGAGGAUCACCCAUGUGCAUCACCCGACGAGGACCGGUACGGCCGCCACUCGGGUAUAUAUUUGCAUCGGGUGAUUUUACGU”, the “apparent Kd” value under setting [3] stood at 19.6 nM and the “apparent Kd” value under setting [4] amounted to 14.9 nM.
As for “UCGCCCGGGUCGGCCGCCACUGCGGUGAUGUGACAUGAGGAUCACCCAUGUUGUCAUGUGGCACAUAGGACCGGGACCCGGGCGA”, the “apparent Kd” value runs as follows: under setting [1], 30.5 nM; under setting [2], 29.9 nM.
Turning to “UCGUAUGCGGCGGCCGCCACUCGCGGAUAACGAGAGCUUAACAUGAGGAUCACCCAUGUGUCAUGGAGGACCGGGCCCAUUCACA”, the “apparent Kd” value under setting [3] was 29.2 nM and the “apparent Kd” value under setting [4] stood at 31.4 nM.
As for “AAUGAGUGGUGGUCAAGUGAUCCUCAUGAACGAGGACCGGUACGGCCGCCACUCGAUAACAUGAGGAUCACCCAUGUAAUAAUAA”, the “apparent Kd” value runs as follows: under setting [1], 16.5 nM; under setting [2], 14.8 nM.
In the case of “UUCUUUAAGUCGGCCGCCACUGAAACAUGAGGAUCACCCAUGUAUAUUUGUGUAAAGGUGGAUUACAGGACCGGGACUAUAGUAA”, the “apparent Kd” value under setting [1] came out at 12 nM and the “apparent Kd” value under setting [2] stood at 12 nM.
As for “ACUACGAAGACGGCCGCCACUGAUAUUCGUAGAUCCAUCAAUACAUGAGGAUCACCCAUGUAUAUCAGGACCGGGUCAAGAUGGU”, the “apparent Kd” value was 22.6 nM under setting [1] and 47.2 nM under setting [2].
On to “UACUUGCUGACGGCCGCCACUAGAACAUGAGGAUCACCCAUGUAUGGCGGCCGUCAUGGGUGGACUAGGACCGGGUCAGCAAGAU”, for which the “apparent Kd” value runs as follows: under setting [1], 9.84 nM; under setting [2], 13.6 nM.
For the sequence “ACAUGAGGAUCACCCAUGUUUGAUGUUCCUCGAGGACCGGUACGGCCGCCACUCGAACGAGUGGCGCGCGAGCGCGCGCUCGCGC”, the “apparent Kd” value is, setting by setting: under setting [3], 12.2 nM; under setting [4], 12.7 nM.
Regarding “AGUAAUAAUAUAAAUAAUAUUAGGUCAUGGCGAGGACCGGUACGGCCGCCACUCGGUUACAUGAGGAUCACCCAUGUCCCGCUUA”, the “apparent Kd” value is, setting by setting: under setting [1], 30.5 nM; under setting [2], 34.6 nM.
Turning to “GCAUCCUAGUCGGCCGCCACUGCAAUUGUAAUACUGCUACAUGAACAUGAGGAUCACCCAUGUAGCAGGACCGGGACUAGGAUGC”, the “apparent Kd” value reads like this: under setting [3], 164 nM; under setting [4], 27 nM.
For “ACAUUGCGCUCGGCCGCCACUGGCUAUAGAUUUAUAGCAUUAAUGAACAUGAGGAUCACCCAUGUCAGGACCGGGAGCGAACCAU”, the “apparent Kd” value is, setting by setting: under setting [3], 12.7 nM; under setting [4], 14.5 nM.

Values taken from the EternaBench riboswitch data.
